Test results published in ChEMBL document CHEMBL4619791, “3-Difluoroalkyl Quaternary Oxindoles Inhibit Macrophage Pyroptosis by Blocking Inflammasome Recruitment of Caspase-1” (ACS Med Chem Lett, 2020).
Activity calls are given as the source filed them.

Columns and labels:
J774.A1 [1] = test: Inhibition of pyroptosis in LPS-primed immortalized mouse […] cells followed by subsequent nigericin stimulation by imaging analysis; format: functional, cell-based
J774.A1 [2] = test: Inhibition of pyroptosis in LPS-primed immortalized mouse […] cells assessed as reduction in nigericin-induced IL-beta secretion by imaging analysis; format: functional
[3] = Lipid-water partition coefficient, logP of the compound; format: physicochemical
BMDM [4] = test: Inhibition of pyroptosis in LPS-primed C57BL/6 mouse primary BMDM assessed as effect on nigericin-induced cell morphological changes at 5 uM by propidium iodide staining based confocal microscopy; format: functional
Procedure, shortened: (§1)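 Primary BMDM and J774A.1 cells treated with LPS and nigericin. Swelling, bubble formation and propidium iodide uptake visualized by epifluorescence microscopy.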

J774.A1 [5] = test: Inhibition of pyroptosis cell death in LPS-primed immortalized mouse […] cells assessed as effect on nigericin-induced cell morphological changes by propidium iodide staining based confocal microscopy; format: functional; procedure, shortened: as §1
BMDM [6] = test: Inhibition of pyroptosis in LPS-primed C57BL/6 mouse primary BMDM assessed as reduction in nigericin-induced cell death by Alamar blue assay; format: functional, cell-based
Procedure, shortened: (§2)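 Primary murine macrophages primed with LPS and stimulated with nigericin across a dose range. IL-1β release, LDH release and Alamar blue measured. Means ± SE, ≥3 experimental replicates.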

[7] = biological target: NACHT, LRR and PYD domains-containing protein 3 (Mus musculus) (UniProt Q8R4B8); test: Activation of NLRP3 inflammasome in LPS-primed mouse […] cells assessed as suppression of ATP-induced pyroptosis at 5 uM; format: cell-based; conditions: J774.A1
Sequence of NACHT, LRR and PYD domains-containing protein 3 (Mus musculus) (Q8R4B8 whole entry, the tested form may be a part): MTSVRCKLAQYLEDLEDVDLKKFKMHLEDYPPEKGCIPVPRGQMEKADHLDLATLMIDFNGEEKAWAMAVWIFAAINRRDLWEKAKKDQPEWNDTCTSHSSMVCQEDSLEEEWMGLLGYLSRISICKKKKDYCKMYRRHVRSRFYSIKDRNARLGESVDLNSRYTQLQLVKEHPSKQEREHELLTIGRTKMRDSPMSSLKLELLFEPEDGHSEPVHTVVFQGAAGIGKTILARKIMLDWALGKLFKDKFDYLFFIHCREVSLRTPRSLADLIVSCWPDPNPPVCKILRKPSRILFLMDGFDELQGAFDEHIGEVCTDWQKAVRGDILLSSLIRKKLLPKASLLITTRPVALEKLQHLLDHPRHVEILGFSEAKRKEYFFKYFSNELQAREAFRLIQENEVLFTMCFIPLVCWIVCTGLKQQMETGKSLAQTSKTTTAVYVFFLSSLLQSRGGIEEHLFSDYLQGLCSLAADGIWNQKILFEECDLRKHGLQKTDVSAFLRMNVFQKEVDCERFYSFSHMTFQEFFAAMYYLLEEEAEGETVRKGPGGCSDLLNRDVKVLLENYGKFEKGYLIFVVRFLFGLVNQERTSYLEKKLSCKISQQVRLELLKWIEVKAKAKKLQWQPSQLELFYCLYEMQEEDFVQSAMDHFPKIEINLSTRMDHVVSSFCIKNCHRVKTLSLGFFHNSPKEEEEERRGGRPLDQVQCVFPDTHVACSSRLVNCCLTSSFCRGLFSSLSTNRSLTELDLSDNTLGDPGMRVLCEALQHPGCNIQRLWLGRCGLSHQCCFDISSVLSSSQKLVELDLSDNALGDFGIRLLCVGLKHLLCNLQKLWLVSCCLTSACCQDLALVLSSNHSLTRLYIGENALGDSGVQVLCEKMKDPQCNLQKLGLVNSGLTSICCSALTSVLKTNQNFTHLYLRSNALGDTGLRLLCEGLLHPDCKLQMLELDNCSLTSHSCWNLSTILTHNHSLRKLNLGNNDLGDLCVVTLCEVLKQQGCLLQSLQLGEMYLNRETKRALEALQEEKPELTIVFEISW
Procedure, shortened: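 ATP used as a separate NLRP3 inflammasome activator in macrophages to induce pyroptosis.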

[8] = biological target: T1, Gasdermin-D (Mus musculus) (UniProt Q9D8T2); test: Inhibition of GSDMD cytosol-plasma membrane translocation in LPS-primed immortalized mouse […] cells at 5 uM followed by subsequent nigericin stimulation by immunofluorescence assay; format: cell-based; conditions: J774.A1
T1 sequence (whole entry): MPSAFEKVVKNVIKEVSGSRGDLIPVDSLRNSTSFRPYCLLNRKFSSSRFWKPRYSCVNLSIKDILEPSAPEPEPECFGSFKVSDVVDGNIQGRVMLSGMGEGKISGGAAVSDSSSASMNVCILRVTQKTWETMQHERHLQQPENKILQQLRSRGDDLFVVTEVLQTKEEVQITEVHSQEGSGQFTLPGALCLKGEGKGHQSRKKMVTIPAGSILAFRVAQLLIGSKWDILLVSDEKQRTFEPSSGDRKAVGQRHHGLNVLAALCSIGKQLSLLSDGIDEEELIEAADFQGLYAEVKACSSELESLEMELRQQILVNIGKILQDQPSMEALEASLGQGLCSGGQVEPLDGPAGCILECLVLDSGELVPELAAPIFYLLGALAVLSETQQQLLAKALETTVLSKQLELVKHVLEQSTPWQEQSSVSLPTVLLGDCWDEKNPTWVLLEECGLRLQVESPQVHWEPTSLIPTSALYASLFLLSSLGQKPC
Procedure, shortened: (§3)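 Macrophages were LPS-primed, then stimulated with nigericin, in immortalized and primary cells. Anti-GSDMD immunofluorescence, with line-intensity histograms of cytosol versus plasma-membrane localization. Mean ± SEM, n ≥ 3 independent experiments.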

[9] = biological target: T1, Gasdermin-D (Mus musculus); test: Inhibition of GSDMD cytosol-plasma membrane translocation in LPS-primed C57BL/6 mouse primary BMDM at 5 uM followed by nigericin stimulation by immunofluorescence assay; procedure, shortened: as §3
[10] = biological target: NACHT, LRR and PYD domains-containing protein 3 (Mus musculus) (UniProt Q8R4B8); test: Activation of NLRP3 in LPS-primed C57BL/6 mouse primary BMDM transfected with eGFP-tagged ASC assessed as nigericin-induced ASC oligomerization by measuring speck formation at 5 uM by confocal microscopy
Procedure, shortened: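 Primary macrophages transfected with an ASC-GFP plasmid, then given LPS and nigericin to induce ASC specks. Imaged by confocal microscopy.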

[11] = biological target: Nlrp3/Pycard (Mus musculus) (UniProt Q8R4B8+Q9EPB4); test: Inhibition of NLRP3-ASC interaction in LPS-primed immortalized mouse […] cells at 5 uM by co-immunoprecipitation assay; format: cell-based; conditions: J774.A1
Sequence of Nlrp3/Pycard (Mus musculus) (Q8R4B8 whole entry, looked up): as the sequence (Q8R4B8 whole entry, the tested form may be a part) above
Sequence of Nlrp3/Pycard (Mus musculus) (Q9EPB4 whole entry, looked up): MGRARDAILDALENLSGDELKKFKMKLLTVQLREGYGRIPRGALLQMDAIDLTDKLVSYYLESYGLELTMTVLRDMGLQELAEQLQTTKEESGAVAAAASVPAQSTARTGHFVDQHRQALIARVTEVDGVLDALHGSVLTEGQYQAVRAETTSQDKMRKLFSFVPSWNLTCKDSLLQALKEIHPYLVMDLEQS
Procedure, shortened: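 Coimmunoprecipitation of endogenous ASC and NLRP3 in immortalized macrophages.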

BMDM [12] = test: Induction of ROS generation in LPS-primed C57BL/6 mouse primary BMDM assessed as increase in nigericin-induced ROS level at 5 uM by DCFH-DA probe based FACS analysis; format: functional, cell-based
Procedure, shortened: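 Nigericin-stimulated macrophages loaded with DCFH-DA; ROS read as a shift in fluorescence by flow cytometry.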

J774.A1 [13] = test: Inhibition of pyroptosis in LPS-primed immortalized mouse […] cells assessed as reduction in poly (dA:dT) induced […] secretion by ELISA; format: functional, cell-based
Procedure, shortened: (§4)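 J774A.1 cells stimulated with flagellin or poly(dA:dT). IL-1β release measured by ELISA. Mean ± SEM, n ≥ 3 independent experiments.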

J774.A1 [14] = test: Inhibition of pyroptosis in LPS-primed immortalized mouse […] cells assessed as reduction in flagellin-induced […] secretion by ELISA; format: functional, cell-based; procedure, shortened: as §4
Caspase-1 (Homo sapiens) = biological target: T2, Caspase-1 (Homo sapiens) (UniProt P29466); test: Inhibition of pronase-mediated caspase-1 degradation in HEK293 cell lysate at 5 uM measured after 30 mins by DARTS based Western blot analysis; format: cell-free
T2 sequence (whole entry): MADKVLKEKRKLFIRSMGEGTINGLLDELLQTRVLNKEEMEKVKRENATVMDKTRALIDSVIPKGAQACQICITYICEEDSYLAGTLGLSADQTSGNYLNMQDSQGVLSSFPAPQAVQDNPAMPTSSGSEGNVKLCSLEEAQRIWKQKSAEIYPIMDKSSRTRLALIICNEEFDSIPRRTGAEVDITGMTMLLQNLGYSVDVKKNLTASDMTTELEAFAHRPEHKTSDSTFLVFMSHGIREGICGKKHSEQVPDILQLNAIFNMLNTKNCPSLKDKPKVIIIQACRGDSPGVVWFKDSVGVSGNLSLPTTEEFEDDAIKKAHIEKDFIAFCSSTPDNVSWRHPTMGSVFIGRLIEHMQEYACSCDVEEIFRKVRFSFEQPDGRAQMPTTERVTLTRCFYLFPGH
Procedure, shortened: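 DARTS assay: cell lysates pretreated with compound, then digested with different Pronase concentrations. Caspase-1 stability read by immunoblot against a histone H3 control.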

Mus musculus [15] = test: (§5) Antiinflammatory activity against LPS-induced sepsis C57BL/6J mouse model assessed as reduction in alveolar congestion at 20 mg/kg, iv administered as single dose for 1 hr prior to LPS challenge and measured after 48 hrs by hematoxylin-eosin staining based inverted microscopy analysis; format: functional, organism-based
Mus musculus [16] = test: as §5, with “epithelial architecture damage” for “congestion”; format: functional, organism-based
Mus musculus [17] = test: Antiinflammatory activity against LPS-induced sepsis C57BL/6J mouse model assessed as reduction in serum IL-1beta level at 20 mg/kg, iv administered as single dose for 1 hr prior to LPS challenge and measured after 24 hrs of compound treatment by ELISA; format: functional, organism-based
BMDM [18] = test: Inhibition of pyroptosis in LPS-primed C57BL/6 mouse primary BMDM assessed as reduction in nigericin-induced cell death by LDH assay; format: functional, cell-based; procedure, shortened: as §2
Mus musculus [19] = test: Antiinflammatory activity against LPS-induced sepsis C57BL/6J mouse model assessed as increase in median survival time at 20 mg/kg, iv administered as single dose for 30 min prior to LPS challenge

CCOC(CN1C(=O)C(NC(=O)Nc2ccc(C)cc2)(C(F)(F)C(=O)Nc2ccc(C)cc2)c2ccccc21)OCC (stereo not given)
8 h: MST (Mus musculus [19])
inactive: Activity [10] | inhibition [11]
5.5 µM: EC50 (J774.A1 [1])
92.13 pg/mL: Activity (J774.A1 [2])
4.1: logP [3]
active: inhibition (BMDM [4]) | inhibition (J774.A1 [5]) | inhibition (BMDM [6]) Dose-dependent effect | Activity [7] | inhibition [8] | inhibition [9] | Activity (BMDM [12]) | inhibition (J774.A1 [13]) | inhibition (J774.A1 [14]) | inhibition (Caspase-1 (Homo sapiens)) | Activity (Mus musculus [15]) | Activity (Mus musculus [16]) | Activity (Mus musculus [17]) | inhibition (BMDM [18]) Dose-dependent effect
